Runt-CBFb FRET = inhibitors of RUNX1 Runt–CBFb binding, primary screen, biochemical, FRET, Cerulean-Runt, Venus-CBFb, uHTS; Runt-related transcription factor 1 (Homo sapiens) + Core-binding factor subunit beta …; Cerulean-Runt/Venus-CBFb FRET ratio 530/480, 1 h; inhibition, % at 20 µM; 0.46% of 220,000 active; AID 1496, 2009;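 active = inhibition over about 50% at 20 µM in the single-dose screen, limit read from the data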;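 also: 0% = DMSO wells and 100% = excess unlabeled CBFb competitor control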
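System: Cerulean-labeled Runt domain protein | Quantity: 100 nM of each labeled protein | Schedule: 1 h compound exposure, room temperature | Detection: Fluorescence energy transfer, 422 nm excitation, 530/480 nm emission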
KLK7 zymogen act = proKLK7 zymogen activators, primary screen, biochemical, fluorescence intensity. purified proKLK7, EDANS-DABCYL substrate fluorescence; 100% is mature enzyme control, 0% vehicle. AID 652039, 2013. 0.9% of 370,000 active. activation, % at 7 µM;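 active = activation above the mean of all tested compounds plus 3 SD, computed per campaign excluding outliers beyond control limits, cut at about 13% in these data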
Target sequence (P49862 whole entry, looked up): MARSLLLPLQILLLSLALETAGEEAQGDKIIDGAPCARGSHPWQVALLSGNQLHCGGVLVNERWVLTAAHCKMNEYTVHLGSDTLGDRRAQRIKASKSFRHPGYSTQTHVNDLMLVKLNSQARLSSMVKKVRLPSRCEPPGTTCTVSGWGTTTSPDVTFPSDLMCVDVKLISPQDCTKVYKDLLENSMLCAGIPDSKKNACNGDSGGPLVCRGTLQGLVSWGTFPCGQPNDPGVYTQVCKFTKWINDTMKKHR
AI-2 QS modul = Vibrio harveyi AI-2 quorum sensing modulators, primary screen, JMH597 strain, luminescence/OD600 ratio | Vibrio harveyi JMH597 AI-2 luminescence/OD600 ratio, 9 h; hits give low values; strain lacks LuxN and CqsS sensors; 0 = neutral-control median | activity change, % at 7.5 µM | 0.4% of 300,000 active | AID 2094, 2009; in the data active = activity change below about -75%, passing the limit was not always enough;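 also: luminescence divided by OD600 gain over 9 h not by final OD600 alone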
Wee1 degr inh = Wee1 degradation inhibitors, primary screen, cell-based, HeLa, Wee1K328M-luciferase, luminescence; HeLa Luc-Wee1K328M stability; 100% = proteasome inhibitor MG132 effect; Wee1-like protein kinase (Homo sapiens), P30291; AID 1321, 2008; reporter increase, % at 5 µM; 1.2% of 220,000 active;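 active = activation above the mean of all tested compounds plus 3 SD, set per screening run, cut at about 8.8% in these data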;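 also: cells exposed to compound for 20 h before luminescence read; 0% = DMSO alone and 100% = MG132 at 30 µM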
Runt-SMMHC FRET = inhibitors of RUNX1 Runt–CBFb-SMMHC binding, primary screen, biochemical, FRET, Cerulean-Runt, Venus-CBFb-SMMHC, uHTS; Runt-related transcription factor 1 (Homo sapiens) + Core-binding factor subunit beta …; Cerulean-Runt/Venus-CBFb-SMMHC FRET ratio 530/480, 1 h; inhibition, % at 20 µM; 0.74% of 220,000 active; AID 1434, 2008;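 active = mean inhibition across duplicate retests at 20 µM reaching about 50%, limit read from the data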;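 also: 0% = DMSO wells and 100% = wells with excess untagged CBFb-SMMHC; inhibitors lower the FRET ratio by blocking Runt binding to CBFb-SMMHC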
RanGTP-Imp inh = inhibitors of RanGTP-importin-beta interaction, primary screen, biochemical, FRET, CFP-Ran, YFP-importin-beta, homogeneous. Ran GTPase (GTP-bound) - importin-beta complex. cell-free CFP-Ran/YFP-importin-beta FRET ratio. inhibition, % (test concentration not listed). 1.1% of 300,000 active;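 active = more than half of the replicate wells show a fall in the fluorescence ratio signal beyond about 16%, limit read from the data, passing the limit was not always enough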;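 also: 0% = DMSO wells and 100% = Ran loaded with GDP instead of GTP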
KLK7 act conf = proKLK7 zymogen activators, confirmation, biochemical, fluorescence intensity, triplicate | shares compounds with KLK7 zymogen act | purified proKLK7, EDANS-DABCYL substrate fluorescence; scaled: vehicle 0, mature enzyme 100 | activation, % at 7 µM | 68% of 3,200 active | AID 686949, 2013;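 active = activation, as change over the incubation, above the mean of all tested compounds plus 3 SD, cut at about 13% in these data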
EDANS-DABCYL int = EDANS-DABCYL substrate optical interference, artefact control for kallikrein-7 zymogen activator project, biochemical, fluorescence intensity, high throughput; 80% of 3,200 active; AID 686952, 2013; shares compounds with KLK7 zymogen act; no enzyme, 4 h; solvent 0%, active enzyme control 100%; activation, % at 7 µM;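 active = activation above the all-compound mean plus 3 SD, ignoring values outside control-based bounds, cut at about 4.8% in these data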;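 also: value is the 4 h activation minus the activation read at time zero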
K7 EDANS ctr = optically interferes with EDANS-DABCYL fluorescence, kallikrein-7 activator counter-screen. shares compounds with KLK7 zymogen act. EDANS-DABCYL peptide fluorescence interference, no enzyme. EC50, µM. 20% of 250 active. AID 720493;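 active = compounds that raise the fluorescence signal in this interference counterscreen, with EC50 at or below 10 µM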;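 also: intact quenched peptide substrate alone read at 355 nm excitation and 520 nm emission; signal is fluorescence gain from T0 to T4 after four hours at room temperature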
An asterisk follows results filed as active; i = inactive; ? = inconclusive; . = no result given. Hits are enriched below; roughly 2.9% of the tested compounds scored in any of these assays.

SMILES	Runt-CBFb FRET	KLK7 zymogen act	AI-2 QS modul	Wee1 degr inh	Runt-SMMHC FRET	RanGTP-Imp inh	KLK7 act conf	EDANS-DABCYL int	others
O=c1c2cc(N3CCOCC3)ccc2[nH]c(=S)n1Cc1ccco1	24	28*	23	.	11	3	17*	17*
N#CC1C(=O)NC(c2ccccc2)=CC1c1ccccc1 (configuration not stated)	.	124*	.	.	.	.	110*	103*
CCOc1ccc(N(CC(=O)Nc2c(C)n(C)n(-c3ccccc3)c2=O)S(=O)(=O)c2cccs2)cc1	.	0	.	.	.	.	.	.
Cc1coc2c1c(C)cc1oc(=O)c(CC(=O)NCC(=O)O)c(C)c12	.	16*	10	.	.	1	57*	59*
CCOC(=O)c1sc(NC(=O)c2ccc(S(=O)(=O)N(C)C)cc2)cc1C	-3	2	33	3	-3	2	.	.
CCOC(=O)c1c(-c2cccs2)csc1NC(C)=O	-4	0	14	0	0	3	.	.
CC(=O)Nc1csc2ccccc12	-2	0	-3	2	0	-1	.	.
C=C1CCN(C(C(=O)OC)C(C)C)S(=O)(=O)c2ccccc21 (configuration not stated)	0	0	11	.	2	1	.	.
Clc1ccc(-c2nc(-c3ccncc3)no2)c(Cl)c1	.	0	17	.	.	0	.	.
O=C(c1ccc(Cn2c(=S)[nH]c3ccc(N4CCOCC4)cc3c2=O)cc1)N1CCC(N2CCCCC2)CC1	-8	28*	3	-2	-35	3	-34	-41
CC[C@@]1(O)C(=O)OCc2c1cc1n(c2=O)Cc2cc3c(N)cccc3nc2-1	-9	27*	25	.	-34	?	78*	90*
C[C@H](O)[C@@H]1C(=O)N2CCc3c([nH]c4ccccc34)[C@@H]2C[C@@H]1N(C)S(=O)(=O)c1ccccc1	.	59*	.	.	.	.	43*	37*	K7 EDANS ctr=7.5*
CC(C)CN1CCC(CNC(=O)CCc2nnc(Cc3c[nH]c4ccccc34)o2)CC1	1	0	16	-3	-2	-4	.	.
Cc1ccc(C(=O)COC(=O)CSc2cccc3cccnc23)c(C)c1	.	15*	.	6	.	0	12	12*
CCCn1nc(C(=O)Oc2ccc3c(C)cc(=O)oc3c2)c2ccccc2c1=O	43	54*	18	1	88*	7	68*	72*
Cc1cc(N2CCCC2)nc2ccc(NC(=S)NCCCOC(C)C)cc12	5	16*	23	4	5	4	14*	12*	K7 EDANS ctr=>70
O=C1c2cccc3cccc(c23)C(=O)N1OS(=O)(=O)c1ccc(Br)cc1	4	1	19	1	0	0	.	.
O=C(COC(=O)c1cc2ccccc2cc1O)Nc1ccccc1F	.	14*	.	.	.	.	15*	13*
Cn1nc(C(F)(F)F)c2cc(NC(=O)OCc3ccc(C(C)(C)C)cc3)sc21	0	-1	-3	1	1	-3	.	.
O=C1NC(c2ccc(Cl)c([N+](=O)[O-])c2)Nc2ccccc21 (configuration not stated)	-2	0	24	3	-2	2	.	.
O=C(OCC(=O)N1CCCC1)c1ccc(S(=O)(=O)Nc2ccccc2)cc1	2	0	7	-3	3	0	.	.
COc1ccc(S(=O)(=O)Nc2ccccc2C(=O)NCc2cccnc2)cc1OC	.	0	10	.	.	2	.	.
COc1ccc(Br)cc1S(=O)(=O)NCCc1cccs1	.	0	.	.	.	.	.	.
COc1ccc(NC(=O)c2cc(C)n(Cc3cccs3)c2C)cc1	-1	-1	16	8	-1	1	.	.
COc1cc2c(cc1OC)[C@@H](NC(=O)COc1ccccc1)[C@H](OCc1ccccc1)C2	.	0	.	.	.	.	.	.
SMILES	Runt-CBFb FRET	KLK7 zymogen act	AI-2 QS modul	Wee1 degr inh	Runt-SMMHC FRET	RanGTP-Imp inh	KLK7 act conf	EDANS-DABCYL int	others
COc1ccccc1N=c1oc2cc(O)ccc2cc1C(N)=O	10	39*	25	-3	42	179*	18*	23*
CN1CCN(NC(=O)c2cc(-c3ccc(Cl)s3)nc3ccccc23)CC1	.	26*	.	.	.	0	-33	-24
Cc1ccc(S(=O)(=O)ON2C(=O)c3cccc4cccc(c34)C2=O)cc1	1	19*	23	0	0	-3	-32	39*
COc1cc2c(cc1OC)C(C(N)=O)NCC2 (configuration not stated)	.	54*	.	.	.	.	0	1
CCOC(=O)c1cc(OC(C)=O)c2ccc(OC)c(OC)c2c1	.	14*	.	.	.	.	-50	-50
O=C(CN1C(=O)NC2(CCCCCC2)C1=O)NCc1ccccc1Cl	.	0	.	.	.	.	.	.
COC(=O)N1CCC2CC1c1c(Cl)cccc12 (configuration not stated)	.	-1	.	.	.	.	.	.
CN1CCC(N(C)C(=O)c2cc(S(=O)(=O)N(C)c3ccccc3)ccc2Cl)CC1	.	-1	.	.	.	.	.	.
O=C(N/N=C\c1ccc(-c2ccc([N+](=O)[O-])cc2)o1)c1ccc2c(c1)OCO2	-2	0	24	0	-59	-7	.	.
COc1cccc2c(=O)cn[nH]c12	-2	84*	28	-2	5	0	66*	64*
CCCC1=C(C(=O)OCC)C(c2sccc2C)n2ncnc2N1 (configuration not stated)	2	1	8	-1	-5	1	.	.
O=C(c1sc2ccccc2c1Cl)N(Cc1ccccc1)C1CCS(=O)(=O)C1 (configuration not stated)	0	0	25	1	4	?	.	.
Cc1cc(C(C)C)n2c(nc3ccccc32)c1C#N	6	.	-11	4	8	?	.	.
Cc1cccn2c(=O)c3cc(S(=O)(=O)c4ccc(Br)cc4)c(=N)n(C4CCCC4)c3nc12	.	0	22	.	.	3	.	.
CC(=O)N1CCN(C2=Nc3cccc4cccc2c34)CC1	-11	60*	11	0	-68	-3	22*	19*	K7 EDANS ctr=i
O=C1NN(c2ccc(Br)cc2)C(=O)/C1=C\c1ccc(O)cc1O	.	157*	-7	.	.	142*	181*	196*

Source: PubChem BioAssay
